# Shown are actives, neighbours in structure and some others; about 1.4% of the full set was active somewhere.
# FXIa inh – inhibitors of human coagulation factor XIa; P03951; purified FXIa, Boc-Glu-Ala-Arg-AMC fluorogenic substrate; inhibition, % at 5 µM; 220,000 compounds, 0.14% hits; AID 798;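 active = inhibition of at least 40%; inactive = inhibition below 40%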;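 note: fluorescence of freed AMC excited at 355 nm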
# Target sequence (P03951 19-387 limits assumed): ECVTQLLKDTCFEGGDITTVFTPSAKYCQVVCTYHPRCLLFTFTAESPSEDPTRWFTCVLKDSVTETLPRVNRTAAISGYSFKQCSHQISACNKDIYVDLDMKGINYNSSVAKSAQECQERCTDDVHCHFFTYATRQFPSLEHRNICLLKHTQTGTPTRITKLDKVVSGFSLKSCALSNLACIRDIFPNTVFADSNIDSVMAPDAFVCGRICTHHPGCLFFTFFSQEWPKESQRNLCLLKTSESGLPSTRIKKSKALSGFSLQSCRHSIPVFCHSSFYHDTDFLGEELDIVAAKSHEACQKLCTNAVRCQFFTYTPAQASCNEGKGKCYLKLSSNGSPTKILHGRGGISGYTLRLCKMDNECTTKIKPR
# Target sequence (P03951 388-625 limits assumed): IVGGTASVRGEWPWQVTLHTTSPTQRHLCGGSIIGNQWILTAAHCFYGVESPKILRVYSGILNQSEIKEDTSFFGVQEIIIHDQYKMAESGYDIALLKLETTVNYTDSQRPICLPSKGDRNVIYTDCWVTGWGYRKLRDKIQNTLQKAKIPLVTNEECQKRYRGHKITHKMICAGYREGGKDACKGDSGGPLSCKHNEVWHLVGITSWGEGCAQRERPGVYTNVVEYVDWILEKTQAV
# thrombin 1536 – thrombin (human) inhibition; P00734; alpha-thrombin, Boc-VPR-AMC fluorogenic substrate cleavage; inhibition, % at 5 µM; 220,000 compounds, 0.26% hits; AID 1046;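 active = inhibition at or above 40%; inactive = inhibition below 40%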
#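 System – human alpha-thrombin protein · Reagent – Boc-VPR-AMC substrate, 15 µM final · Compound – 5 µM single dose in 0.2% DMSO · Schedule – reaction at room temperature · Technique – AMC fluorescence at 355 nm excitation and 460 nm emission · Read-out basis – % inhibition relative to enzyme controls and enzyme-free blanks · Control set – no-compound enzyme wells and no-enzyme blanks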
# Calpain2 inh – inhibitors of pig calpain II; purified calpain II, fluorogenic peptide substrate, 30 min; inhibition, % at 16 µM; 220,000 compounds, 0.37% hits; AID 1236;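 active = inhibition above about 50%, limit read from the data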
# hK5 inh – kallikrein 5 (human) inhibition; Q9Y337; recombinant hK5, fluorogenic AMC substrate cleavage; inhibition, % at 5 µM; 210,000 compounds, 0.59% hits;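 active = inhibition of 40% or more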
# FXIIa inh – inhibitors of human coagulation factor XIIa | P00748 | purified FXIIa, Boc-QGR-AMC fluorogenic substrate, 2 h | inhibition, % at 5 µM | 220,000 compounds, 0.3% hits | AID 800; in the data active = inhibition above about 40%
# Hits are given with their value; i = inactive; nt = no result shown.
SMILES,FXIa inh,thrombin 1536,Calpain2 inh,hK5 inh,FXIIa inh
O=c1[nH]c2ccc(Cl)cc2c(-c2ccccc2)c1N1CCOCC1,i,43,i,i,i
COCc1nc2ccccc2n1Cc1ccccc1,i,i,i,i,i
CCOC(=O)Cn1c(=O)oc2cc(S(=O)(=O)NCCc3ccc(C)cc3)ccc21,i,57,i,58,i
CCN(CC)S(=O)(=O)c1cc(NS(=O)(=O)c2cccc(C(=O)O)c2)ccc1C,i,i,i,i,i
COc1cc(CC(=O)NNC(=O)c2cc(C)oc2C)cc(OC)c1OC,i,i,i,i,i
CC(C)N(CCCNC(=O)CC1Oc2ccccc2NC1=O)Cc1ccccc1 (stereo unspecified),i,i,i,55.4,i
O=C(COC(=O)CCN1C(=O)c2cccc([N+](=O)[O-])c2C1=O)NCc1ccccc1,i,i,i,42,i
CCC(C)c1ccc(O)c(NC(=O)c2cccnc2)c1 (stereo unspecified),i,i,i,i,i
Cc1cccc(N(CC(=O)NCc2ccco2)C(=O)CCC(=O)Nc2nccs2)c1,i,i,i,i,i
C/C(N)=C(/C#N)C(=O)CSc1nnc(COc2ccccc2Cl)o1,i,i,103,i,i
CC(C)c1ccc(O)c(NC(=S)NC(=O)c2cccnc2)c1,i,i,i,nt,40.6
O=C(CCC(=O)Nc1nnc(C2CCCCC2)s1)NCc1ccccc1,i,i,i,i,i
O=C(Nc1ccc(OC(F)(F)C(F)F)c(NC(=O)c2cccc(F)c2)c1)c1cccc(F)c1,i,i,i,i,i
CCN(Cc1ccccc1)c1ccc(/C=N/NC(=O)c2cccc(S(=O)(=O)N3CCOCC3)c2)cc1,i,i,i,56.4,i
CCNc1nc(=S)nc(NCc2ccccc2)[nH]1,i,i,i,i,i
O=C(CN1C(=O)CS/C1=C\c1nc(-c2ccc(Cl)cc2)cs1)Nc1cccnc1Cl,i,i,i,i,i
CN(C)/C=C(\C=O)c1ccc(Cl)cc1Cl,i,i,i,i,i
COc1ccc(-c2cc(C(=O)N3CCCc4ccccc43)no2)cc1,i,i,53,i,i
Cc1cccc(Nc2cc(=O)[nH]c(=O)[nH]2)c1C,i,i,i,i,45
CC(C)c1cc(-c2cc(C(=O)NCc3ccccc3)on2)nc(NCC2CC2)n1,i,i,i,i,i
COC(=O)NNC(=O)Cc1cccc2ccccc12,i,i,i,i,i
Cc1ccc(NC(=O)Cc2nc(CSc3nnc(-c4ccc5c(c4)OCO5)o3)cs2)cc1,i,i,i,i,i
O=C(NCc1ccccc1Cl)C(=O)NCC1OCCN1S(=O)(=O)c1cccs1 (stereo unspecified),i,i,i,i,i
Cc1c(Cl)cnc(NC(=O)COC(=O)c2ccc3c(c2)OCO3)c1Cl,i,i,i,41,i
COc1ccc(-c2coc3cc(O)ccc3c2=O)cc1OC,i,i,i,43,i
SMILES,FXIa inh,thrombin 1536,Calpain2 inh,hK5 inh,FXIIa inh
Cc1noc(C)c1COC(=O)c1ccc(N(C)C)cc1,i,i,i,i,i
COC(=O)Cc1c(C)nc2nc[nH]n2c1=O,i,i,i,54,48
CC1(C)CC2CC(C)(CN2C(=O)c2cc(-c3ccccc3O)on2)C1 (stereo unspecified),i,i,i,45,i
Cn1c(CNC(=O)c2ccco2)nnc1SCC(=O)Nc1c(F)cc(F)cc1Br,i,i,i,i,i
CC(C)c1cccc(OCCCCN(C)C)c1,i,i,i,i,i
Cc1ccc(S(=O)(=O)N2CCN(C(C(=O)Nc3ccc(F)cc3)c3ccccc3)CC2)cc1 (stereo unspecified),i,i,i,46,i
Cc1nn(-c2ccc(F)cc2)c2sc(C(=O)N3CCCCCC3)cc12,i,i,50,i,i
O=C(COc1ccc(Cl)cc1Cl)N1CCN(c2ccccn2)CC1,i,i,i,i,i
Cc1cc(NC(=O)CSc2ncccc2C(=O)O)no1,i,i,i,i,i
NC(=O)N[C@@H](Cc1c[nH]c2ccccc12)C(=O)OCC(=O)N1CCCCC1,i,i,i,i,i
CC(C)CCNC(=O)C12CN(Cc3ccccc3)CC1C(c1ccc([N+](=O)[O-])cc1)=NO2 (stereo unspecified),i,i,58,i,i
CC1OC(O[C@H]2CC[C@]3(C)C4C=C[C@]56OC[C@@]7(CC[C@@H](C)[C@H](C)C75)[C@H](O)C[C@@]6(C)[C@]4(C)CC[C@H]3C2(C)C)C(OC2OC(CO)C(O)C(O)C2OC2OCC(O)C(O)C2O)C(O)C1O (stereo partly specified),i,55,i,i,i
O=C(CSc1nnc(Nc2ccccc2F)s1)Nc1cccc(S(=O)(=O)N2CCCCC2)c1,i,i,i,i,i
Cc1cccc(C)c1-n1cccc1/C=C1\SC(=S)N(c2cccc(C(=O)O)c2)C1=O,i,i,111,nt,i
COc1cccc(-c2nn(-c3ccccc3)cc2CN(C)C(C)c2ccon2)c1 (stereo unspecified),i,i,i,46,i
Cc1ccc(S(=O)(=O)Nc2cc(-c3ccccc3)nn2C)cc1Cl,i,i,i,i,i
COc1ccc(CC(=O)Nn2c(-c3ccccc3)nc3ccccc3c2=O)cc1,i,i,i,i,i
O=C(C1CCCCC1)N1CCC(c2nc3ccccc3[nH]2)CC1,i,i,i,71,i
CCC(=O)N/C(=N/c1nc(C)cc(C)n1)Nc1cccc(OC)c1,i,93.6,i,i,i
COC(=O)C(Cc1ccc(OC(=O)c2ccc(C(F)(F)F)cc2)cc1)N1Cc2ccccc2C1=O (stereo unspecified),i,i,71,i,i
CSc1ccc(NC(=O)Nc2cccn(Cc3ccccc3)c2=O)cc1,i,i,i,66.1,i
CCOc1ccc(NC(=O)CS(=O)(=O)c2cn(CC)c3ccccc23)cc1,i,i,i,i,i
O=C(NCc1ccccn1)c1ccc(CNS(=O)(=O)c2cccc(Cl)c2)cc1,i,i,i,i,i
CCCNC(=O)C1CC(c2ccc(C(F)(F)F)cc2)=NO1 (stereo unspecified),102,i,i,i,i
CCCCc1nc(N)c(C#N)c(-c2ccco2)c1CCC,i,i,i,i,i
SMILES,FXIa inh,thrombin 1536,Calpain2 inh,hK5 inh,FXIIa inh
CCn1cc(S(=O)(=O)CC(=O)Nc2ccc(OC)cc2)c2ccccc21,i,i,i,41,i
CCOC(=O)NC(=O)CSc1nc2ccc([N+](=O)[O-])cc2[nH]1,i,i,i,43.7,i
CCC(=O)N1CCc2cc(S(=O)(=O)CCC(=O)Nc3ccc(CC)cc3)ccc21,i,i,i,i,i
Cc1nc(-c2ccccc2)sc1C(=O)CSc1ccc(Cl)cc1,i,i,63.6,i,i
Cc1ccccc1NC(=O)c1cccc(N2C(=O)C3C4CCC(C4)C3C2=O)c1 (stereo unspecified),i,i,i,43,i
CC1=Nc2ccc(C)cc2/C1=C/c1c(N)n2c(S(=O)(=O)C(C)C)nsc2nc1=O,i,i,i,i,i
COc1ccccc1CNC(=O)C(=O)NCC(c1ccco1)N1CCOCC1 (stereo unspecified),i,i,i,i,i

# From PubChem BioAssay
